Source: ChEMBL document CHEMBL4346672, “Antimicrobial and KPC/AmpC inhibitory activity of functionalized benzosiloxaboroles” (Eur J Med Chem, 2019)
Values after ≈ are worked out from the molar mass of the structure shown. Active and inactive are the calls of the source. The rule behind the calls is not given here.

Test system: Proteus mirabilis
Experiment: Antibacterial activity against Proteus mirabilis ATCC 12453 assessed as diameter of zone inhibition measured after 18 hrs by CLSI disc diffusion method
Format: functional
Conditions: not given
Procedure, shortened: (§1)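 Disc diffusion on Mueller-Hinton II agar. Compounds dissolved in DMSO. Strains stored at -80 °C and subcultured twice on tryptic soy agar before testing. Inhibition zones read after 35 °C, 18 h.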

Structure (SMILES) | diameter of the inhibition zone (DIZ)
C[Si]1(C)OB(O)c2ccc(Cl)c(Cl)c21 | inactive

Test system: Enterococcus faecalis
Experiment: Antibacterial activity against Enterococcus faecalis ATCC 29212 measured after 18 hrs by CLSI broth dilution method
Format: functional
Conditions: ATCC 29212, 18 h
Procedure, shortened: (§2)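 Broth MIC in Mueller-Hinton II broth following CLSI, compounds dissolved in DMSO. Strains subcultured twice on tryptic soy agar before testing. Growth read after 35 °C, 18 h.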

MIC [µg/mL] | Structure (SMILES)
25 (≈ 101 µM) | C[Si]1(C)OB(O)c2ccc(Cl)c(Cl)c21

Test system: Bordetella bronchiseptica
Experiment: Antibacterial activity against Bordetella bronchiseptica ATCC 4617 measured after 18 hrs by CLSI broth dilution method
Format: functional
Conditions: ATCC 4617, 18 h
Procedure, shortened: as §2

MIC [µg/mL] | Structure (SMILES)
100 (≈ 405 µM) | C[Si]1(C)OB(O)c2ccc(Cl)c(Cl)c21

Test system: Klebsiella pneumoniae
Experiment: Antibacterial activity against Klebsiella pneumoniae ATCC 13883 measured after 18 hrs by CLSI broth dilution method
Format: functional
Conditions: ATCC 13883, 18 h
Procedure, shortened: as §2

MIC [µg/mL] | Structure (SMILES)
400 (≈ 1620 µM) | C[Si]1(C)OB(O)c2ccc(Cl)c(Cl)c21

Test system: Enterococcus faecium
Experiment: Antibacterial activity against Enterococcus faecium ATCC 6057 assessed as diameter of zone inhibition measured after 18 hrs by CLSI disc diffusion method
Format: functional
Conditions: not given
Procedure, shortened: as §1

Structure (SMILES) | diameter of the inhibition zone (DIZ) [mm]
C[Si]1(C)OB(O)c2ccc(Cl)c(Cl)c21 | 28

Test system: Proteus mirabilis
Experiment: Antibacterial activity against Proteus mirabilis ATCC 12453 measured after 18 hrs by CLSI broth dilution method
Format: functional
Conditions: ATCC 12453, 18 h
Procedure, shortened: as §2

MIC [µg/mL] | Structure (SMILES)
> 400 | C[Si]1(C)OB(O)c2ccc(Cl)c(Cl)c21

Test system: Acinetobacter baumannii
Experiment: Antibacterial activity against Acinetobacter baumannii ATCC 19606 assessed as diameter of zone inhibition measured after 18 hrs by CLSI disc diffusion method
Format: functional
Conditions: not given
Procedure, shortened: as §1

Structure (SMILES) | diameter of the inhibition zone (DIZ)
C[Si]1(C)OB(O)c2ccc(Cl)c(Cl)c21 | inactive

Test system: Klebsiella pneumoniae
Experiment: Antibacterial activity against Klebsiella pneumoniae ATCC 13883 assessed as fold reduction of MIC in presence of efflux pump inhibitor PAbetaN incubated for 18 hrs by broth microdilution method
Format: functional
Conditions: not given
Procedure, shortened: (§3)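 MICs determined with and without PAβN at 50 mg/L in Mueller-Hinton broth containing 1 mM MgSO₄. 2-fold serial dilutions per CLSI. Fold change taken from the paired MICs after 35 °C, 18 h.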

Structure (SMILES) | fold change (FC)
C[Si]1(C)OB(O)c2ccc(Cl)c(Cl)c21 | 32

Test system: Bacillus subtilis
Experiment: Antibacterial activity against Bacillus subtilis ATCC 6633 assessed as diameter of zone inhibition measured after 18 hrs by CLSI disc diffusion method
Format: functional
Conditions: not given
Procedure, shortened: as §1

Structure (SMILES) | diameter of the inhibition zone (DIZ) [mm]
C[Si]1(C)OB(O)c2ccc(Cl)c(Cl)c21 | 33

Test system: Candida parapsilosis
Experiment: Antifungal activity against Candida parapsilosis ATCC 22019 assessed as decrease in fungal cell growth at 0.78 to 12.5 mg/L incubated for 24 hrs by CLSI broth dilution method
Format: functional
Conditions: Lodderomyces parapsilosis, ATCC 22019, 24 h
Procedure, shortened: (§4)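 Yeast broth dilution in RPMI 1640 with 2% glucose, compounds in DMSO. Yeasts pre-grown on Sabouraud dextrose agar. Growth read after 35 °C, 24 h.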

MIC [µg/mL] | Structure (SMILES)
12.5 (≈ 50.6 µM) | C[Si]1(C)OB(O)c2ccc(Cl)c(Cl)c21

Test system: Serratia marcescens
Conditions: ATCC 13880

Structure (SMILES) | DIZ
C[Si]1(C)OB(O)c2ccc(Cl)c(Cl)c21 | inactive

Test system: Pichia kudriavzevii
Experiment: Antifungal activity against Candida krusei ATCC 6258 assessed as diameter of zone inhibition incubated for 24 hrs by CLSI disc diffusion method
Format: functional
Conditions: not given
Procedure, shortened: (§5)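 Yeast disc diffusion on Mueller-Hinton agar supplemented with 2% glucose and 0.5 mg/L methylene blue. Compounds in DMSO. Yeasts subcultured on Sabouraud dextrose agar before testing. Zones read after 35 °C, 24 h.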

Structure (SMILES) | diameter of the inhibition zone (DIZ) [mm]
C[Si]1(C)OB(O)c2ccc(Cl)c(Cl)c21 | 29

Test system: Serratia marcescens
Experiment: Antibacterial activity against Serratia marcescens ATCC 13880 measured after 18 hrs by CLSI broth dilution method
Format: functional
Conditions: ATCC 13880, 18 h
Procedure, shortened: as §2

MIC [µg/mL] | Structure (SMILES)
> 400 | C[Si]1(C)OB(O)c2ccc(Cl)c(Cl)c21

Test system: Escherichia coli
Experiment: Antibacterial activity against Escherichia coli ATCC 25922 assessed as diameter of zone inhibition measured after 18 hrs by CLSI disc diffusion method
Format: functional
Conditions: not given
Procedure, shortened: as §1

Structure (SMILES) | diameter of the inhibition zone (DIZ)
C[Si]1(C)OB(O)c2ccc(Cl)c(Cl)c21 | inactive

Test system: Candida albicans
Experiment: Antifungal activity against Candida albicans ATCC 90028 assessed as diameter of zone inhibition incubated for 24 hrs by CLSI disc diffusion method
Format: functional
Conditions: not given
Procedure, shortened: as §5

Structure (SMILES) | diameter of the inhibition zone (DIZ) [mm]
C[Si]1(C)OB(O)c2ccc(Cl)c(Cl)c21 | 33

Test system: Acinetobacter baumannii
Experiment: Antibacterial activity against Acinetobacter baumannii ATCC 19606 measured after 18 hrs by CLSI broth dilution method
Format: functional
Conditions: ATCC 19606, 18 h
Procedure, shortened: as §2

MIC [µg/mL] | Structure (SMILES)
400 (≈ 1620 µM) | C[Si]1(C)OB(O)c2ccc(Cl)c(Cl)c21

Test system: Klebsiella pneumoniae
Conditions: ATCC 13883

Structure (SMILES) | DIZ
C[Si]1(C)OB(O)c2ccc(Cl)c(Cl)c21 | inactive

Test system: Bordetella bronchiseptica
Experiment: Antibacterial activity against Bordetella bronchiseptica ATCC 4617 assessed as diameter of zone inhibition measured after 18 hrs by CLSI disc diffusion method
Format: functional
Conditions: not given
Procedure, shortened: as §1

Structure (SMILES) | diameter of the inhibition zone (DIZ) [mm]
C[Si]1(C)OB(O)c2ccc(Cl)c(Cl)c21 | 12

Test system: Enterococcus faecalis
Experiment: Antibacterial activity against Enterococcus faecalis ATCC 29212 assessed as diameter of zone inhibition measured after 18 hrs by CLSI disc diffusion method
Format: functional
Conditions: not given
Procedure, shortened: as §1

Structure (SMILES) | diameter of the inhibition zone (DIZ) [mm]
C[Si]1(C)OB(O)c2ccc(Cl)c(Cl)c21 | 21

Test system: Stenotrophomonas maltophilia
Experiment: Antibacterial activity against Stenotrophomonas maltophilia ATCC 13637 assessed as fold reduction of MIC in presence of efflux pump inhibitor PAbetaN incubated for 18 hrs by broth microdilution method
Format: functional
Conditions: not given
Procedure, shortened: as §3

Structure (SMILES) | fold change (FC)
C[Si]1(C)OB(O)c2ccc(Cl)c(Cl)c21 | 32

Test system: Stenotrophomonas maltophilia
Experiment: Antibacterial activity against Stenotrophomonas maltophilia ATCC 13637 measured after 18 hrs by CLSI broth dilution method
Format: functional
Conditions: ATCC 13637, 18 h
Procedure, shortened: as §2

MIC [µg/mL] | Structure (SMILES)
200 (≈ 810 µM) | C[Si]1(C)OB(O)c2ccc(Cl)c(Cl)c21

Test system: Burkholderia cepacia
Experiment: Antibacterial activity against Burkholderia cepacia ATCC 25416 assessed as diameter of zone inhibition measured after 18 hrs by CLSI disc diffusion method
Format: functional
Conditions: not given
Procedure, shortened: as §1

Structure (SMILES) | diameter of the inhibition zone (DIZ)
C[Si]1(C)OB(O)c2ccc(Cl)c(Cl)c21 | inactive

Test system: Meyerozyma guilliermondii
Experiment: Antifungal activity against Candida guilliermondii IBA 155 assessed as diameter of zone inhibition incubated for 24 hrs by CLSI disc diffusion method
Format: functional
Conditions: not given
Procedure, shortened: as §5

Structure (SMILES) | diameter of the inhibition zone (DIZ) [mm]
C[Si]1(C)OB(O)c2ccc(Cl)c(Cl)c21 | 47

Test system: not listed separately
Experiment: Dissociation constant, pKa1 of compound in 0.1 M NaOH by potentiometric analysis
Format: physicochemical
Conditions: not given

pKa | Structure (SMILES)
6 | C[Si]1(C)OB(O)c2ccc(Cl)c(Cl)c21

Test system: Staphylococcus aureus
Experiment: Antibacterial activity against Staphylococcus aureus ATCC 6538P measured after 18 hrs by CLSI broth dilution method
Format: functional
Conditions: not given
Procedure, shortened: as §2

MIC [µg/mL] | Structure (SMILES)
6.25 (≈ 25.3 µM) | C[Si]1(C)OB(O)c2ccc(Cl)c(Cl)c21

Test system: Candida tropicalis
Experiment: Antifungal activity against Candida tropicalis IBA 171 assessed as diameter of zone inhibition incubated for 24 hrs by CLSI disc diffusion method
Format: functional
Conditions: not given
Procedure, shortened: as §5

Structure (SMILES) | diameter of the inhibition zone (DIZ) [mm]
C[Si]1(C)OB(O)c2ccc(Cl)c(Cl)c21 | 31

Test system: Enterobacter cloacae
Experiment: Antibacterial activity against Enterobacter cloacae DSM 6234 measured after 18 hrs by CLSI broth dilution method
Format: functional
Conditions: DSM 6234, 18 h
Procedure, shortened: as §2

MIC [µg/mL] | Structure (SMILES)
> 400 | C[Si]1(C)OB(O)c2ccc(Cl)c(Cl)c21

Test system: Staphylococcus epidermidis
Experiment: Antibacterial activity against Staphylococcus epidermidis ATCC 12228 assessed as diameter of zone inhibition measured after 18 hrs by CLSI disc diffusion method
Format: functional
Conditions: not given
Procedure, shortened: as §1

Structure (SMILES) | diameter of the inhibition zone (DIZ) [mm]
C[Si]1(C)OB(O)c2ccc(Cl)c(Cl)c21 | 22

Test system: Escherichia coli
Experiment: Antibacterial activity against Escherichia coli ATCC 25922 assessed as fold reduction of MIC in presence of efflux pump inhibitor PAbetaN incubated for 18 hrs by CLSI broth microdilution method
Format: functional
Conditions: not given
Procedure, shortened: as §3

Structure (SMILES) | fold change (FC)
C[Si]1(C)OB(O)c2ccc(Cl)c(Cl)c21 | 64

Test system: Proteus mirabilis
Experiment: Antibacterial activity against Proteus mirabilis ATCC 12453 assessed as fold reduction of MIC in presence of efflux pump inhibitor PAbetaN incubated for 18 hrs by broth microdilution method
Format: functional
Conditions: not given
Procedure, shortened: as §3

Structure (SMILES) | fold change (FC)
C[Si]1(C)OB(O)c2ccc(Cl)c(Cl)c21 | 4

Test system: Pseudomonas aeruginosa
Experiment: Antibacterial activity against Pseudomonas aeruginosa ATCC 27853 measured after 18 hrs by CLSI broth dilution method
Format: functional
Conditions: ATCC 27853, 18 h
Procedure, shortened: as §2

MIC [µg/mL] | Structure (SMILES)
> 400 | C[Si]1(C)OB(O)c2ccc(Cl)c(Cl)c21

Test system: Burkholderia cepacia
Experiment: Antibacterial activity against Burkholderia cepacia ATCC 25416 measured after 18 hrs by CLSI broth dilution method
Format: functional
Conditions: ATCC 25416, 18 h
Procedure, shortened: as §2

MIC [µg/mL] | Structure (SMILES)
> 400 | C[Si]1(C)OB(O)c2ccc(Cl)c(Cl)c21

Test system: Staphylococcus aureus
Experiment: Antibacterial activity against Staphylococcus aureus ATCC 6538P assessed as diameter of zone inhibition measured after 18 hrs by CLSI disc diffusion method
Format: functional
Conditions: not given
Procedure, shortened: as §1

Structure (SMILES) | diameter of the inhibition zone (DIZ) [mm]
C[Si]1(C)OB(O)c2ccc(Cl)c(Cl)c21 | 23

Test system: Enterococcus faecium
Experiment: Antibacterial activity against Enterococcus faecium ATCC 6057 measured after 18 hrs by CLSI broth dilution method
Format: functional
Conditions: ATCC 6057, 18 h
Procedure, shortened: as §2

MIC [µg/mL] | Structure (SMILES)
25 (≈ 101 µM) | C[Si]1(C)OB(O)c2ccc(Cl)c(Cl)c21

Test system: Candida parapsilosis
Experiment: Antifungal activity against Candida parapsilosis ATCC 22019 assessed as diameter of zone inhibition incubated for 24 hrs by CLSI disc diffusion method
Format: functional
Conditions: not given
Procedure, shortened: as §5

Structure (SMILES) | diameter of the inhibition zone (DIZ) [mm]
C[Si]1(C)OB(O)c2ccc(Cl)c(Cl)c21 | 28

Test system: Meyerozyma guilliermondii
Experiment: Antifungal activity against Candida guilliermondii IBA 155 assessed as decrease in fungal cell growth at 0.78 to 12.5 mg/L incubated for 24 hrs by CLSI broth dilution method
Format: functional
Conditions: IBA 155, 24 h
Procedure, shortened: as §4

MIC [µg/mL] | Structure (SMILES)
25 (≈ 101 µM) | C[Si]1(C)OB(O)c2ccc(Cl)c(Cl)c21
